Screening results from PubChem BioAssay.
Rows were chosen to be rich in hits. Some 4% of all compounds tested hit in one or more screens of this group.
hiPSC survival = enhancers of human iPSC single-cell survival. hiPSC single-cell survival, ATPlite luminescence; 100% = ROCK inhibitor wells, 0% = DMSO. 0.044% of 360,000 active. survival enhancement, % at 20 µM; in the data active means survival enhancement above about 18%;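 further: cells exposed to compounds for 16 hours before the ATP read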
FAS-TE inh = FAS thioesterase (human) inhibition; inhibition, % at 15 µM; 0.67% of 360,000 active; recombinant FAS-TE, OMFH fluorogenic substrate, fluorescence endpoint; AID 602261;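 active means compounds whose normalised, plate-corrected inhibition of enzyme fluorescence in the single-dose primary screen is 50% or more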
SENP1 inh = inhibitors of human SENP1 SUMO protease catalytic domain; Q9P0U3; recombinant SENP1 catalytic domain, CyPet-SUMO1-YPet FRET cleavage; inhibition, % at 10 µM; 0.21% of 360,000 active;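 active means inhibition at least 30% at 10 µM, raw YFP signal under a set limit, fluorescence ratio 0.5 to 1.5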
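Controls: no-enzyme wells low, DMSO-plus-enzyme wells high control. Test system: human recombinant His6-tagged SENP1 catalytic domain enzyme. Reagent: SFCypet-SUMO1-SFYpet FRET protein substrate, 25 nM final. Doses: one dose per compound, 10 µM, 0.5% DMSO. Detection: FRET, CFP and YFP emission. Timing: 50 min reaction at room temperature.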
Arrestin-AP2 inh = human beta-arrestin and AP2 interaction inhibition; FITC-arrestin peptide / GST-AP2 beads, flow cytometry; AP2 beta2 appendage carries R879A mutation; inhibition, % at 10 µM; 0.31% of 340,000 active;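 active means inhibition above a set limit, near 3 SD of compounds lacking own fluorescence, cut at about 54% in these data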
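System: GST-AP2 R879A glutathione beads | Also added: FITC-arrestin peptide, 50 nM | Times: 12 min plus 1 h, RT | Signal: Bead flow cytometry, FITC channel | Buffer or medium: PBS with 0.05% Tween 20 and 0.1% BSA | Read-out basis: Percent drop in bead-associated FITC signal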
Cardio protect = myocardial damage modulation in H9c2 cells; H9c2 cardiomyocytes, H2O2 injury protection, ATPLite, 2 h; protection from H2O2 cell death, % at 20 µM; 0.63% of 360,000 active; AID 588492;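 active means compounds giving at least 50% protection of heart cells from peroxide-induced death in the single-dose screen, raw or plate-pattern-corrected value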
GRIN3A LBD mod = modulators (binders) of human NR3A ligand-binding domain; 2.5% of 340,000 active; NR3A LBD differential scanning fluorimetry, Tm shift; 0% = protein alone, 100% = glycine-bound protein; Tm shift relative to glycine control, % at 25 µM;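 active means melting temperature shift of at least 10% of the positive control shift, at one fixed dose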
Of the large screens only hits and unclear results are named; the others gave an inactive call.

CCCN1CCN(C(=O)Cn2nc(C)n3c(cc4c(OC)cccc43)c2=O)CC1	none
O=C1C2ON(c3ccccc3)C(c3cccnc3)C2C(=O)N1c1ccccc1 (configuration not stated)	none
O=C(CNC(=O)c1[nH]cnc1C(=O)NC(c1ccccc1)c1ccccc1)OCc1ccccc1	Cardio protect 58
O=C(/C=C/c1cccs1)Nc1nc(-c2ccccc2)cs1	GRIN3A LBD mod 17
Cn1nnc2cc(NC(=O)Nc3cccc(Cl)c3)ccc21	GRIN3A LBD mod 27
CC(=O)Nc1ccc(NC(=O)Nc2cccc(Cl)c2)cc1	GRIN3A LBD mod 34
CCCCCCCCN1[C@@H](CC(=O)OC)c2cc(F)ccc2S1(=O)=O	none
CC(C)c1nn2c(N)c(/C=C3\C=Nc4ccccc43)c(=O)nc2s1	none
CN(C)C(=O)CCc1ccc2c3c([nH]c2c1)[C@]1(CCc2ccccc2)[C@@H](C(=O)N2CCCCC2)C[C@H](CC(=O)NCc2cccc(C(F)(F)F)c2)C(=O)N1CC3	GRIN3A LBD mod 15.2
O=[N+]([O-])c1ccc2nc(-c3cccnc3)[nH]c2c1	none
c1coc(CNC2CCCCCCC2)c1	GRIN3A LBD mod 11
COCCn1c(=NC(=O)c2cc(-c3cccs3)nc3ccccc23)sc2cc(S(N)(=O)=O)ccc21	GRIN3A LBD mod 28
O=C(Nc1ccc(OC(F)F)c(Cl)c1)c1ccccn1	none
COc1ccc(OC)c2c1sc(=NC(=O)c1ccco1)n2C	GRIN3A LBD mod 16
CCOC(=O)c1sc(Nc2ccc(OCC)cc2)nc1C	none
CC(=O)Nc1ccc2c(c1)CCc1ccccc1-2	GRIN3A LBD mod 10
O=S(=O)(NCCc1ccccc1)c1ccc(F)cc1Br	GRIN3A LBD mod 13
[NH-]c1ncnc2c1N=C[N+]2=CC=CCO	GRIN3A LBD mod 13.5
Fc1ccc(/C=N/NC2=Nc3cccc4cccc2c34)cc1	none
COc1cccc(-c2cc3nc(C)c(C)c(N4CCN(C(=O)c5ccoc5)CC4)n3n2)c1	Cardio protect 56 (no result: Arrestin-AP2 inh, GRIN3A LBD mod)
COc1ccc(Cn2cc(CN3CC(N4CCN(CCN(C)C)CC4)CS3(=O)=O)nn2)cc1 (configuration not stated)	none (no result: Arrestin-AP2 inh, Cardio protect, GRIN3A LBD mod)
Cc1cc(C)c(/C=N/NC(=O)c2nnn(-c3nonc3N)c2COc2ccc(F)cc2)c(C)c1	GRIN3A LBD mod 26
CC1=NN(c2nc(-c3ccc(C)cc3)cs2)C(=O)C1N=Nc1ccc(C(N)=O)cc1 (configuration not stated)	GRIN3A LBD mod 27
COc1cc(CCNC(=O)c2cnn3ccccc23)cc(OC)c1OC	GRIN3A LBD mod 22
CC(C)CCN(C(=O)CNC(=O)c1ccco1)C(C(=O)NC1CCCCC1)c1ccco1 (configuration not stated)	Cardio protect 52
O=C(NCc1n[nH]c(=O)c2ccccc12)C1CC(=O)N(c2ccc(Cl)cc2)C1 (configuration not stated)	Cardio protect 59
O=C1CC(N(CCc2ccccc2)C(=S)Nc2ccccc2)C(=O)N1c1ccc(Br)cc1 (configuration not stated)	GRIN3A LBD mod 29
CCOc1ccccc1Nc1nnc(SCc2nnc(-c3cc(OC)c(OC)c(OC)c3)o2)s1	Cardio protect 68
COc1ccc(OC)c(-c2csc(NC(=O)CSc3ccc([N+](=O)[O-])cc3)n2)c1	GRIN3A LBD mod 12
CC1(C(=O)Nc2ccc3c(c2)OCCO3)CCC(=O)N1C1CC1 (configuration not stated)	none (no result: Arrestin-AP2 inh, GRIN3A LBD mod)
Cc1ccc(S(=O)(=O)Nc2ccc(Nc3ccccc3)cc2)cc1	GRIN3A LBD mod 24
CCCCn1c(O)c(/C=C2\C=NN=C2c2ccccc2)sc1=S	GRIN3A LBD mod 25.6
O=C(Nc1cc(Br)ccc1O)c1cnn2c(C(F)F)cc(C3CC3)nc12	GRIN3A LBD mod 14.3
O=C(NN=Cc1c(O)ccc2ccccc12)c1ccncc1	none
CC(=O)Nc1ccc(C=C(C#N)c2ccc(C)cc2)cc1	none (no result: Arrestin-AP2 inh, GRIN3A LBD mod)
CCCc1nc2ccccc2n1C(CCSC)C(=O)NC(C)(C)C (configuration not stated)	none (no result: hiPSC survival, FAS-TE inh, Arrestin-AP2 inh, Cardio protect, GRIN3A LBD mod)
O=C(c1cc2c(c(-c3cccc(-c4ccncc4)c3)n1)[C@@H](CCO)N(C(=O)c1ccc3c(c1)OCO3)C2)N1CCOCC1	none (no result: Arrestin-AP2 inh, Cardio protect, GRIN3A LBD mod)
CC(C)C(=O)N1CCC1(C)C(=O)Nc1ccc(-n2cccc2)cc1 (configuration not stated)	none (no result: Arrestin-AP2 inh, GRIN3A LBD mod)
O=C(Nc1ccc(Cl)cc1)c1ccc(-c2ccccn2)s1	GRIN3A LBD mod 31
CCCCCCC(C)OC(=O)Nc1cccc2ccccc12 (configuration not stated)	GRIN3A LBD mod 10.3
O=C(Nc1ccccc1OC(F)F)c1cc2c(s1)CCC2	none
Cc1ccc(S(=O)(=O)NCCc2c[nH]c3ccccc23)cc1	GRIN3A LBD mod 23
Cc1[nH]nc(-c2ccc(OCc3cnn(-c4ccccc4)c3)cc2O)c1Oc1ccc(F)cc1	GRIN3A LBD mod 20
Cc1ccc(-c2nnn(CC(=O)Nc3ccc(S(=O)(=O)N4CCC(C)CC4)cc3)n2)cc1	GRIN3A LBD mod 55.2
COC(=O)C1=C(NC(=O)COc2ccc3ccccc3c2)CCS1	none
O=S1(=O)C[C@@H](N2CCN(c3ccccn3)CC2)[C@H](COCc2ccccc2)N1	none (no result: Arrestin-AP2 inh, GRIN3A LBD mod)
O=C1CCN(Cc2ccco2)C(=S)N1	none
C/C=C/c1ccc(OCC(=O)O)c(OC)c1	none
C/C(=N\NC(=O)COc1ccccc1-c1ccccc1)c1ccccn1	none
Cc1ccc(C#N)c(SCc2ccccc2F)n1	none
Cc1ccc(-c2noc(CCC(=O)Nc3ccc(C)cn3)n2)cc1	GRIN3A LBD mod 11
CCCNC(=O)C1(C)CCN(C(=O)c2ccc(C)c(F)c2)C1 (configuration not stated)	none (no result: Arrestin-AP2 inh, GRIN3A LBD mod)
CCOCCCNS(=O)(=O)c1ccc(NC(=O)N2c3ccccc3Sc3ccccc32)cc1	none
O=C(Nc1cccc(C(F)(F)F)c1)c1cc(S(=O)(=O)N2CCCCC2)ccc1N1CCOCC1	none
CCOC(=O)c1nc(Nc2cccc(C)c2)c2ccccc2n1	none
N#C/C(=C\c1c[nH]c2ccccc12)C(=O)Nc1ncc(Cc2ccc(Cl)cc2Cl)s1	GRIN3A LBD mod 37.5
COC(=O)[C@H]1C[C@H](OC(=O)NCc2ccccc2F)[C@@]2(O)CN(S(=O)(=O)c3ccc(C)cc3)CC2[C@H]1C(=O)OC (some centres not stated)	none (no result: Arrestin-AP2 inh, GRIN3A LBD mod)
Oc1ccccc1O	Cardio protect 66
Cc1ccc(NC(=S)Nc2ccc(OC(F)F)c(Cl)c2)cc1F	GRIN3A LBD mod 32
